Results from ChEMBL document CHEMBL1122696, “Synthesis and antiviral/antitumor activities of certain pyrazolo[3,4-d]pyrimidine-4(5H)-selone nucleosides and related compounds” (J Med Chem, 1984).
The source made the active and inactive calls. The rule behind the calls is not given here.

Legend:
[1] = Toxic level of the compound; assay type: ADME
Method in brief: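 HeLa and Vero cells grown overnight to near confluency, then exposed to compound at 100 or 1000 μg/mL for 24-72 h in quadruplicate wells. Cells trypsinized, serially diluted and replated, then grown 3-5 days drug-free. Crystal violet-stained colonies counted. Survival expressed as relative plating efficiency versus untreated controls.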

[2] = test system: Human alphaherpesvirus 2; experiment: In vitro antiviral activity against Herpes simplex type 2 virus; assay type: functional; conditions: read-out: ED50 (the source's name)
[3] = test system: L1210; experiment: In vitro antitumor activity against L1210 leukemia cells; assay type: functional; conditions: Mus musculus, read-out: ID50 (the source's name)
Method in brief: (§1)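 L1210 or P388 cells kept in RPMI-1640 with 10% heat-inactivated fetal calf serum, seeded at 5×10^4 cells/mL in tubes. Grown with compound at 4-5 log doses for 48 h at 37 °C. Growth read by Coulter cell count as % of untreated control tubes. ID50 = dose giving 50% growth inhibition.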

[4] = test system: Measles morbillivirus; experiment: In vitro antiviral activity against measles virus; assay type: functional; conditions: read-out: ED50 (the source's name)
[5] = test system: P388; experiment: In vitro antitumor activity against P388 leukemia cells; assay type: functional; conditions: Mus musculus, read-out: ID50 (the source's name); method in brief: as §1
[6] = test system: Human respirovirus 3; experiment: In vitro antiviral activity against parainfluenza type (para 3) virus; assay type: functional; conditions: read-out: ED50 (the source's name)
[7] = test system: Vaccinia virus; experiment: In vitro antiviral activity against Vaccinia virus; assay type: functional; conditions: Orthopoxvirus vaccinia; read-out: ED50 (the source's name)
[8] = test system: L1210; experiment: In vitro antitumor activity against L1210 leukemia cells; b = Inactive at 10e-4 M; assay type: functional, cell-based; conditions: Mus musculus
Method in brief: (§2)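 L1210 and P388 cells kept in RPMI-1640 with 10% heat-inactivated fetal calf serum. Seeded in tubes at 5×10^4 cells/mL and grown 48 h at 37 °C with compound at 4-5 log doses. Growth counted by Coulter counter and expressed as % of untreated control tubes. ID50 is the dose giving 50% growth inhibition.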

[9] = test system: P388; experiment: In vitro antitumor activity against P388 leukemia cells; b = Inactive at 10e-4 M; assay type: functional, cell-based; conditions: Mus musculus; method in brief: as §2
[10] = Toxic level of the compound; None; assay type: ADME

SMILES	Toxic level [1] [µM]	EC50 [2] [µM]	IC50 [3] [µM]	EC50 [4] [µM]	IC50 [5] [µM]	EC50 [6] [µM]	EC50 [7] [µM]	ID50 [8]	ID50 [9]	Toxic level [10]
OC[C@H]1OC(n2nc(Br)c3c([SeH])ncnc32)[C@H](O)[C@@H]1O (stereo partly drawn)	50	9	2.7	1.3	2.3	> 5000	5	–	–	–
Cc1nc2c(cnn2C2O[C@H](CO)[C@@H](O)[C@H]2O)c(=O)[nH]1 (stereo partly drawn)	5000	50	–	12	–	> 5000	1600	Inactive at 10^-4M	Inactive at 10^-4M	–
Cc1nc(S)c2cnn(C3O[C@H](CO)[C@@H](O)[C@H]3O)c2n1 (stereo partly drawn)	5000	320	–	0.0014	–	> 5000	1200	Inactive at 10^-4M	Inactive at 10^-4M	–
Cc1nc(N)c2cnn(C3O[C@H](CO)[C@@H](O)[C@H]3O)c2n1 (stereo partly drawn)	–	35	–	12	–	> 5000	5000	Inactive at 10^-4M	Inactive at 10^-4M	Not Active
OC[C@H]1OC(n2ncc3c([SeH])ncnc32)[C@H](O)[C@@H]1O (stereo partly drawn)	160	5	2.5	1.2	2.7	> 5000	9.6	–	–	–
OC[C@H]1OC(n2ncc3c(S)ncnc32)[C@H](O)[C@@H]1O (stereo partly drawn)	–	160	–	12	–	> 5000	–	Inactive at 10^-4M	Inactive at 10^-4M	Not Active
Cc1nc([SeH])c2cnn(C3O[C@H](CO)[C@@H](O)[C@H]3O)c2n1 (stereo partly drawn)	500	5	3.1	1.3	3.1	13	16	–	–	–
